pIC50: −log10 of the molar value.
Assays:
[1] = Concentration in rat plasma 24 hours after single 5 mg/kg oral cassette gavage dose; assay type: ADME, organism-based; set-up: dose 5 mg/kg, route oral; settings: read-out: C24
Matrilysin = biological target: T1, Matrilysin (Homo sapiens, UniProt P09237); assay: In vitro inhibition of matrix metalloprotease-7 (MMP-7)
T1 sequence (P09237 whole entry): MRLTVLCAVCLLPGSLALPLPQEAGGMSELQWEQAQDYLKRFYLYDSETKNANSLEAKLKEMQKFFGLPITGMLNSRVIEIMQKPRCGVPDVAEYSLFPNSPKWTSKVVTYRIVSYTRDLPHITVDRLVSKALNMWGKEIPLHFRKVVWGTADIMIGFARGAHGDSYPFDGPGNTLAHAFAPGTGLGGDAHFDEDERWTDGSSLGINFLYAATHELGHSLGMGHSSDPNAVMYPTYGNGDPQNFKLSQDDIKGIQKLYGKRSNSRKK

Collagenase 3 = Collagenase 3 (Homo sapiens, UniProt P45452)
[2] = AUC in rats following a single 5 mg/kg oral cassette gavage dose; assay type: ADME, organism-based; set-up: dose 5 mg/kg, route oral; settings: rat, plasma, read-out: AUC 0-tldc
Summary of the method: (§1)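 Cassette of 5–7 compounds given together as one oral gavage, 5 mg/kg per compound, methyl cellulose suspension, 3 fasted male Wistar rats (80-90 days old). Heparinized plasma taken by jugular cannula predose to 48 h. LC-MS/MS with LLOQ 10 ng/mL. Noncompartmental analysis of individual rats: Cmax/tmax as observed, t1/2 = 0.693/λz, trapezoidal AUC(0-tldc) extrapolated to infinity.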

[3] = Time to maximal concentration (tmax) in rats following a single 5 mg/kg oral cassette gavage dose; assay type: ADME, organism-based; set-up: dose 5 mg/kg, route oral; settings: rat, in vivo; summary of the method: as §1
Stromelysin-1 = Stromelysin-1 (Homo sapiens, UniProt P08254); assay: In vitro inhibition of recombinant human matrix metalloprotease-3 (MMP-3)
Sequence of Stromelysin-1 (P08254 whole entry): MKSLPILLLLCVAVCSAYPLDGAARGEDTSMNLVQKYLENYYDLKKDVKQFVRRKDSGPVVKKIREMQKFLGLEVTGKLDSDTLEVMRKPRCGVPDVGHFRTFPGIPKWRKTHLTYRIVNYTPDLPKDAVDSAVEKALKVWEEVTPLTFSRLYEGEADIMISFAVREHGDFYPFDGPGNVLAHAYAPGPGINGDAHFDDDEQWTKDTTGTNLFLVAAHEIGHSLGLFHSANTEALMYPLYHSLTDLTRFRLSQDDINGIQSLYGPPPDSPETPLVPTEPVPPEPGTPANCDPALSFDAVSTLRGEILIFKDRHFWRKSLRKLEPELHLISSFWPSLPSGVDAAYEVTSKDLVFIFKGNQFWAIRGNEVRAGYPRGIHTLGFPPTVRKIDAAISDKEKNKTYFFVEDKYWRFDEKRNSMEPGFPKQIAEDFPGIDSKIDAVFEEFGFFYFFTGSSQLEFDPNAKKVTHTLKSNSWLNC

[4] = Pharmacokinetic parameters in rats following a single 5 mg/kg oral cassette gavage dose; assay type: ADME, organism-based; set-up: dose 5 mg/kg, route oral; settings: rat, in vivo, read-out: AUC 0-infinity; summary of the method: as §1
[5] = biological target: 72 kDa type IV collagenase (Homo sapiens, UniProt P08253); assay: In vitro inhibition of matrix metalloprotease-2 (MMP-2)
Sequence of 72 kDa type IV collagenase (P08253 whole entry): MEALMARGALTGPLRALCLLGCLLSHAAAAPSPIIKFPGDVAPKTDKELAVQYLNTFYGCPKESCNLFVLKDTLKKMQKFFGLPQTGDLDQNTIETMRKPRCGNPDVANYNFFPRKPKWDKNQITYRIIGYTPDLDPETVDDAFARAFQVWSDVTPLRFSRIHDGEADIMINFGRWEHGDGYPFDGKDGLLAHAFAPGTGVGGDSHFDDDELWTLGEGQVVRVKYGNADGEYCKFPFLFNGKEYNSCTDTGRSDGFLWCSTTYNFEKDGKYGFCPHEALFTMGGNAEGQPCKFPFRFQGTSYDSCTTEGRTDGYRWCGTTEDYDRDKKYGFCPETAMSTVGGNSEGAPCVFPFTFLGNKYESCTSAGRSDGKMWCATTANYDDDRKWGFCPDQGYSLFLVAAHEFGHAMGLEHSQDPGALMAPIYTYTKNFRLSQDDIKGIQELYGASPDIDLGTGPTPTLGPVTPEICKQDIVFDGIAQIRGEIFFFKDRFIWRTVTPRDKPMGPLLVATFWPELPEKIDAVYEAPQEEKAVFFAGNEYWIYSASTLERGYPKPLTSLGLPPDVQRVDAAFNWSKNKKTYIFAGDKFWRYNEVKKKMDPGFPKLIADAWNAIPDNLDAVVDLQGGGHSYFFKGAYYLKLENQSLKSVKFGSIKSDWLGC

[6] = Half life (t1/2) in rats following a single 5 mg/kg oral cassette gavage dose; assay type: ADME, organism-based; set-up: dose 5 mg/kg, route oral; settings: rat, in vivo; summary of the method: as §1
Interstitial collagenase = biological target: T2, Interstitial collagenase (Homo sapiens, UniProt P03956); assay: In vitro inhibition of human recombinant matrix metalloprotease-1 (MMP-1)
T2 sequence (P03956 whole entry): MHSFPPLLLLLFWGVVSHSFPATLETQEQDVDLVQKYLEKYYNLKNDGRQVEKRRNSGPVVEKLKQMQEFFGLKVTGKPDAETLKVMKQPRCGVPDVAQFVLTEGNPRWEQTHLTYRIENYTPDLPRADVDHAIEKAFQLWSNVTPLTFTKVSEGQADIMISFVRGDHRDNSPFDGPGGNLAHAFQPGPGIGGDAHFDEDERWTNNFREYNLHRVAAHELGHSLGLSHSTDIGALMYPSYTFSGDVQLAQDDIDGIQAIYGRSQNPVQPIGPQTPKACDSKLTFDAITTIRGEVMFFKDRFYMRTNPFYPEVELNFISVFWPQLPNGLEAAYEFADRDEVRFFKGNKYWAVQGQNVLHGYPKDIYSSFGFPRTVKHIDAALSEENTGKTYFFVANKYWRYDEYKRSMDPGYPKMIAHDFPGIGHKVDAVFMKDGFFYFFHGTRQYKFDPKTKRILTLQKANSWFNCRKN

[7] = biological target: Matrix metalloproteinase-9 (Homo sapiens, UniProt P14780); assay: In vitro inhibition of matrix metalloprotease-9 (MMP-9)
Sequence of Matrix metalloproteinase-9 (P14780 whole entry): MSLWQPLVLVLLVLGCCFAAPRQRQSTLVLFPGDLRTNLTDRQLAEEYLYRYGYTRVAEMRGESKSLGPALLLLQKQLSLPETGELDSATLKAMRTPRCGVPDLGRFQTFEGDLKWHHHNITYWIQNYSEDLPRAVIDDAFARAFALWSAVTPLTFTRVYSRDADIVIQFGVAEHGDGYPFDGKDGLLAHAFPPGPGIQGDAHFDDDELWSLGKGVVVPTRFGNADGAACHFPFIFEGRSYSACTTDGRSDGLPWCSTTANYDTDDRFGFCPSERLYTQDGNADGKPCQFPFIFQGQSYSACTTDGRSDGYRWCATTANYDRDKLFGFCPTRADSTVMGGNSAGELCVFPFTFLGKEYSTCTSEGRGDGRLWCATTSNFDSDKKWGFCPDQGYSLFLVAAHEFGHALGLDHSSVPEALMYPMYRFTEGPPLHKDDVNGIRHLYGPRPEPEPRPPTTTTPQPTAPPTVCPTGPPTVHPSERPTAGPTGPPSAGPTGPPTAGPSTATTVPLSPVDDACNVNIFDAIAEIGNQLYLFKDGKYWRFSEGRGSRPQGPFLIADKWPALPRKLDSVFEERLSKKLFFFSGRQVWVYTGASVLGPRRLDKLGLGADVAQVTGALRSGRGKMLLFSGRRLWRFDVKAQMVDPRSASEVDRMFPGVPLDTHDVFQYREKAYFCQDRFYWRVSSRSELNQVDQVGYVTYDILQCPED

[8] = Cmax in rat plasma after single 5 mg/kg oral cassette gavage dose; assay type: ADME, organism-based; set-up: dose 5 mg/kg, route oral; summary of the method: as §1

SMILES	concentration at 24 h [1] [µg/mL]	pIC50 (Matrilysin)	pIC50 (Collagenase 3)	AUC [2] [µg·h/mL]	Tmax [3] [h]	pIC50 (Stromelysin-1)	AUC [4] [µg·h/mL]	pIC50 [5]	half-life [6] [h]	pIC50 (Interstitial collagenase)	pIC50 [7]	Cmax [8] [µg/mL]
CC(C)[C@@H](NS(=O)(=O)c1ccc(-c2ccc(Br)cc2)cc1)C(=O)NO	0.01	6.85	8.70	5.73	0.33	8.30	5.86	9.00	6.78	6.96	7.74	5.93
CC(C)[C@H](NS(=O)(=O)c1ccc(-c2ccc(Cl)cc2)cc1)C(=O)O	4.02	5.12	7.32	170	0.5	8.05	427	7.96	34.1	5.19	4.80	8.86
O=C(O)C(CCSCc1ccccc1)NS(=O)(=O)c1ccc(-c2ccc(Br)cc2)cc1 (stereo not drawn)	1.53	4.44	7.44	119	1.33	7.66	132	8.15	12.5	4.25	5.00	11.6
CC(C)[C@@H](NS(=O)(=O)c1ccc(-c2ccc(C#N)cc2)cc1)C(=O)O	4.49	4.72	7.28	256	1.33	8.30	277	8.15	12.8	4.85	5.42	12.2

Source: ChEMBL document CHEMBL1133013, “Structure-activity relationships and pharmacokinetic analysis for a series of potent, systemically available biphenylsulfonamide matrix metalloproteinase inhibitors” (J Med Chem, 2000)
